{
  "source": "paper PMC4561207",
  "about": "(Child's nervous system : ChNS : official journal of the …, 2015)",
  "tested_on": "Plasma VEGF, bFGF, endostatin and IL8 and urine MMPs",
  "experiment": "Pharmacodynamic biomarkers in plasma and urine",
  "format": "in vivo, human",
  "settings": "baseline vs day 7–14 of cycle 1, or baseline vs end of cycle 2",
  "how_it_was_run": "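Plasma VEGF, bFGF, endostatin and IL8 and urine MMPs were measured by human immunoassays before course 1, once on days 7–14 of course 1, at each MRI scan, and at discontinuation or completion. The fold change was calculated as the later-timepoint value divided by the earlier-timepoint value.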",
  "data": [
    {"smiles": "COc1cc2c(Oc3ccc4[nH]c(C)cc4c3F)ncnc2cc1OCCCN1CCCC1", "note": "[cediranib, Cediranib]", "values": [
      {"measurement": "changes in MMP-9, MMP-9 Dimers or MMP-9/NGAL", "result": "No significant changes"}
    ]}
  ]
}
